Assay results reported in ChEMBL document CHEMBL1139138, “Pyrrolidine-constrained phenethylamines: The design of potent, selective, and pharmacologically efficacious dipeptidyl peptidase IV (DPP4) inhibitors from a lead-like screening hit” (Bioorg Med Chem Lett, 2007).
Blank lines part the entries; values can stand above or below the compound they belong to.

Columns and labels:
[1] = tested on: Rattus norvegicus; assay: AUC in Sprague-Dawley rat at 5 mg/kg, po; format: ADME, organism-based, Plasma; parameters: dose 5 mg/kg, route oral; settings: in vivo
Procedure, shortened: (§1)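 Pharmacokinetics in rat dosed at 5 mg/kg and in dog and monkey dosed at 2.5 mg/kg. Cmax, t1/2 (terminal) and AUC were taken from oral dosing. F is oral bioavailability. Vss is volume of distribution at steady state.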

[2] = Half life in Sprague-Dawley rat at 5 mg/kg, po; format: ADME, organism-based; parameters: dose 5 mg/kg, route oral; settings: in vivo; procedure, shortened: as §1
[3] = Half life in human liver microsome; format: ADME; settings: liver microsomes
Procedure, shortened: (§2)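 Stability on incubation with rat or human liver microsomes, expressed as half-life.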

[4] = Half life in rat liver microsome; format: ADME; settings: liver microsomes; procedure, shortened: as §2
[5] = tested on: Rattus norvegicus; assay: Volume of distribution at steady state in Sprague-Dawley rat at 5 mg/kg, po; format: ADME, organism-based; parameters: dose 5 mg/kg, route oral; settings: in vivo; procedure, shortened: as §1
[6] = Cmax in Sprague-Dawley rat at 5 mg/kg, po; format: ADME, organism-based; parameters: dose 5 mg/kg, route oral; settings: in vivo; procedure, shortened: as §1
[7] = Oral bioavailability in Sprague-Dawley rat at 5 mg/kg, po; format: ADME, organism-based; settings: in vivo; procedure, shortened: as §1
[8] = Plasma clearance in Sprague-Dawley rat at 5 mg/kg, po; format: ADME, organism-based; parameters: dose 5 mg/kg, route oral; procedure, shortened: as §1
[9] = biological target: T1, Prolyl endopeptidase FAP (Homo sapiens, UniProt Q12884); assay: Inhibition of human FAPalpha
T1 sequence (Q12884 whole entry): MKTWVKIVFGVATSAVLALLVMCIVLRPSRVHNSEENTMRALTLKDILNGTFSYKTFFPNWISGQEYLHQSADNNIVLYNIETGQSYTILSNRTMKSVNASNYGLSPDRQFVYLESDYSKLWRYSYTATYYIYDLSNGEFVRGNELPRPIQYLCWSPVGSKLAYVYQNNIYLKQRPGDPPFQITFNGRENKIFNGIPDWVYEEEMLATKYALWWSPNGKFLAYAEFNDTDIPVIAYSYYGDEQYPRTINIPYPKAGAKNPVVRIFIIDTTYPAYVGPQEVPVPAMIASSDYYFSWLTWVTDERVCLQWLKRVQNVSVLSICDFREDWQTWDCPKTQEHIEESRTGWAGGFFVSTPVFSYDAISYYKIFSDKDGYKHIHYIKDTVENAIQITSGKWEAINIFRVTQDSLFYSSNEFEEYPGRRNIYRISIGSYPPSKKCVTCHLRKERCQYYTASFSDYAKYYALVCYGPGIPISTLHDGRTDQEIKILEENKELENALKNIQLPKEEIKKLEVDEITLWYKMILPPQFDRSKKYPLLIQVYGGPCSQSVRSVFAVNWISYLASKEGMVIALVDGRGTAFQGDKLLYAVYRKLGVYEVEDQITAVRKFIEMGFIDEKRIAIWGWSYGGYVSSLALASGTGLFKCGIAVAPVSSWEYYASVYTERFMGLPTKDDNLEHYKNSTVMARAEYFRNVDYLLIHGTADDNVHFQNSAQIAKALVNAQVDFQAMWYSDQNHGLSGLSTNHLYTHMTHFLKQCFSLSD

[10] = biological target: Cytochrome P450 2C9 (Homo sapiens, UniProt P11712); assay: Inhibition of CYP2C9; format: ADME
Chain of Cytochrome P450 2C9 (P11712 whole entry): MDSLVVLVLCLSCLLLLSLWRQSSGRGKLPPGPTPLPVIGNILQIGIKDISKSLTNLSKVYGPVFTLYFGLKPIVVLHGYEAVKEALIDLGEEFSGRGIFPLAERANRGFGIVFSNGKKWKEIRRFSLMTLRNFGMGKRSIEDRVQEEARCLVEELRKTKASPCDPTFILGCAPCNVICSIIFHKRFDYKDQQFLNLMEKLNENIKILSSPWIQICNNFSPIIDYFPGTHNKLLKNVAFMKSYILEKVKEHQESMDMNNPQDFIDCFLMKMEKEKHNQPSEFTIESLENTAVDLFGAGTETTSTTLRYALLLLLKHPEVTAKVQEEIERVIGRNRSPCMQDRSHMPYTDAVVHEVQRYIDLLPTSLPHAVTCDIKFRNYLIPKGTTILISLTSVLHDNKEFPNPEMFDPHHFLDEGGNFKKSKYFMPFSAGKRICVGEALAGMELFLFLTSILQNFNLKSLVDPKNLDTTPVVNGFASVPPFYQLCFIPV

[11] = biological target: T2, Dipeptidyl peptidase 4 (Homo sapiens, UniProt P27487); assay: Inhibition of human DPP4 in presence of rat plasma protein; format: cell-free
T2 sequence (P27487 whole entry): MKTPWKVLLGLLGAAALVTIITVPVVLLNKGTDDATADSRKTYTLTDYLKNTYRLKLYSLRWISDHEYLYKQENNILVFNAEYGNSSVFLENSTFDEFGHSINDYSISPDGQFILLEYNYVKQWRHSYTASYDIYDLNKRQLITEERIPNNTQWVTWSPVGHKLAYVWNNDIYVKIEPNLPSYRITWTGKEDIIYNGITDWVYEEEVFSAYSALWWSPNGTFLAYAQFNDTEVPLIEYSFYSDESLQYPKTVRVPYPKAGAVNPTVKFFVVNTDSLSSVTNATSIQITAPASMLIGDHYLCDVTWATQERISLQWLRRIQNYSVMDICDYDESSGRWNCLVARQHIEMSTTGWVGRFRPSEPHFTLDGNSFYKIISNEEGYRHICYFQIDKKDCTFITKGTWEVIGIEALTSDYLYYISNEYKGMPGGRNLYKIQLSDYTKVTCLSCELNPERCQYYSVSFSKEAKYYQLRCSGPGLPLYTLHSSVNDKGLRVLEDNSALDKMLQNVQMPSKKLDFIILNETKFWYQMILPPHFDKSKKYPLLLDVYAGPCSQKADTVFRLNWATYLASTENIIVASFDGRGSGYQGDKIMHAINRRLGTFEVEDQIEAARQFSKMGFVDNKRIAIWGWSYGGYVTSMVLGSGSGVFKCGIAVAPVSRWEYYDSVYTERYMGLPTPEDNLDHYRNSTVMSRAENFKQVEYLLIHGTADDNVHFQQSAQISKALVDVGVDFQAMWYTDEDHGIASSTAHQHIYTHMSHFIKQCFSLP

[12] = biological target: T3, Prolyl endopeptidase (Homo sapiens, UniProt P48147); assay: Inhibition of human POP
T3 sequence (P48147 whole entry): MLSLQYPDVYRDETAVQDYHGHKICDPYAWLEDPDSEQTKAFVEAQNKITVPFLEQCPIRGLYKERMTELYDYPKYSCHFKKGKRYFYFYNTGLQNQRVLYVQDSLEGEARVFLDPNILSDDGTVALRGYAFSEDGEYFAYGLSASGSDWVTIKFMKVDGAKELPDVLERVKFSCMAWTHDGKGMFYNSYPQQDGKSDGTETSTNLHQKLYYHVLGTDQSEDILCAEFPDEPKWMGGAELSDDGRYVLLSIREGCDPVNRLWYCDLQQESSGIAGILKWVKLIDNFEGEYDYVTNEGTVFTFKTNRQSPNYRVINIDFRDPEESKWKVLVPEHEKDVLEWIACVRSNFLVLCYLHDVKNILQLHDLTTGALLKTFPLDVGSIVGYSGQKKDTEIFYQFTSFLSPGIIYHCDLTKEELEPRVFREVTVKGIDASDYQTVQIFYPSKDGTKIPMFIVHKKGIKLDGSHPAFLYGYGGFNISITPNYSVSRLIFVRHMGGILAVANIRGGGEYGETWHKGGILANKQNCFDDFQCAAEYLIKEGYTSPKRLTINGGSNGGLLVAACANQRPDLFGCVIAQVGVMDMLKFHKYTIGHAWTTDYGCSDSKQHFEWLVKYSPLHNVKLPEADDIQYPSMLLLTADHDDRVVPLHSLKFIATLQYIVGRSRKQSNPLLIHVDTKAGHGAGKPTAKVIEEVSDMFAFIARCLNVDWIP

[13] = biological target: T2, Dipeptidyl peptidase 4; assay: Inhibition of human DPP4 by tight binding assay
[14] = biological target: Cytochrome P450 2D6 (Homo sapiens, UniProt P10635); assay: Inhibition of CYP2D6; format: ADME
Chain of Cytochrome P450 2D6 (P10635 whole entry): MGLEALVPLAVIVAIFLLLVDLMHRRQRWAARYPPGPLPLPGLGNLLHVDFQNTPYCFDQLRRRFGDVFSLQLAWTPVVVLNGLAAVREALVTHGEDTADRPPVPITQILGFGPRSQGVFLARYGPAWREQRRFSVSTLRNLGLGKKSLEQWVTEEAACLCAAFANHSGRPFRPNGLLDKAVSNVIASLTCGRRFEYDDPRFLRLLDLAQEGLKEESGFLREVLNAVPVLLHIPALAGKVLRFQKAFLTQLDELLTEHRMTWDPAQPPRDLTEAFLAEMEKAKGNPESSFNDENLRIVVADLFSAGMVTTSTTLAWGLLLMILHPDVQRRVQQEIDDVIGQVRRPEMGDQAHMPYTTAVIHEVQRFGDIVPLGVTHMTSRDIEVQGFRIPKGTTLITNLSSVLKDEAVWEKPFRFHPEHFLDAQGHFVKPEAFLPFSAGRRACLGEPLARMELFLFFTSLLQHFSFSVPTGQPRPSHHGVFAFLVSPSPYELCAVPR

[15] = biological target: Cytochrome P450 3A4 (Homo sapiens, UniProt P08684); assay: Inhibition of CYP3A4; format: ADME
Chain of Cytochrome P450 3A4 (P08684 whole entry): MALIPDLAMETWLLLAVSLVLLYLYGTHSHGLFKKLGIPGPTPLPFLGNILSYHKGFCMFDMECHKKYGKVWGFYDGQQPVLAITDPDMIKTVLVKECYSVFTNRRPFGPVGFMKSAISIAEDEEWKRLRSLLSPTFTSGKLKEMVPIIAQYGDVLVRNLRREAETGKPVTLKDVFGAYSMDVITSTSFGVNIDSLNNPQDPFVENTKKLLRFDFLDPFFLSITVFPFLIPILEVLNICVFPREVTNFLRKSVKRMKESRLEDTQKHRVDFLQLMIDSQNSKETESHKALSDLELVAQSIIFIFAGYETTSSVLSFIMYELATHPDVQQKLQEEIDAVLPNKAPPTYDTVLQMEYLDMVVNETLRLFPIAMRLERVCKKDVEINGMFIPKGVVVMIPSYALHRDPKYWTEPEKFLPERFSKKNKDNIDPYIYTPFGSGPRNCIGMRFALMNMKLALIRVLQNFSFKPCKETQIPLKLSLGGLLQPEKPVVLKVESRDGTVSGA

[16] = biological target: Dipeptidyl peptidase 8 (Homo sapiens, UniProt Q6V1X1); assay: Inhibition of human DPP8
Chain of Dipeptidyl peptidase 8 (Q6V1X1 whole entry): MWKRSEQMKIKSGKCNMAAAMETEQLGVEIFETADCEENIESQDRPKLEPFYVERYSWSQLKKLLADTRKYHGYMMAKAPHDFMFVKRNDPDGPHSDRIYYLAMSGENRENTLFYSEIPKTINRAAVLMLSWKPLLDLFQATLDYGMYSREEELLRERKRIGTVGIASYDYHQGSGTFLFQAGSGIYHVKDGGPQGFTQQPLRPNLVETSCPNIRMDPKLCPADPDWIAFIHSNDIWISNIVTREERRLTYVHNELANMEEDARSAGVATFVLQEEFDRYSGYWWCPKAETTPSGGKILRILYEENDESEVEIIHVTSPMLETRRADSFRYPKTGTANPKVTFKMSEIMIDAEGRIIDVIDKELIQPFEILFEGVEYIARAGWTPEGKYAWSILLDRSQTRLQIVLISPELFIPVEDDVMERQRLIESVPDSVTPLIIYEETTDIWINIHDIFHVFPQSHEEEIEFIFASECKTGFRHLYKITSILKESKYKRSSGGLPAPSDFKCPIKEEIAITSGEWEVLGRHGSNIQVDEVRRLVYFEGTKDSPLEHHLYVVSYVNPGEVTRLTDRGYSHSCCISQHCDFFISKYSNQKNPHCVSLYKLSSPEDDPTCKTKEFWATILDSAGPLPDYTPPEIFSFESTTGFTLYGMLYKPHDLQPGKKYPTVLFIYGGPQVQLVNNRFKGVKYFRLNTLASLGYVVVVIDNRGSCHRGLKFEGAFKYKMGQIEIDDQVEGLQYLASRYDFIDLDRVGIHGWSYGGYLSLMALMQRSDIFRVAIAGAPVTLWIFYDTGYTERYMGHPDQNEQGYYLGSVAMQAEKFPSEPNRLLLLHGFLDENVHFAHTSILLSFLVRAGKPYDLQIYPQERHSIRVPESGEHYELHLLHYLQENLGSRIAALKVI

[17] = biological target: Dipeptidyl peptidase 9 (Homo sapiens, UniProt Q86TI2); assay: Inhibition of human DPP9
Chain of Dipeptidyl peptidase 9 (Q86TI2 whole entry): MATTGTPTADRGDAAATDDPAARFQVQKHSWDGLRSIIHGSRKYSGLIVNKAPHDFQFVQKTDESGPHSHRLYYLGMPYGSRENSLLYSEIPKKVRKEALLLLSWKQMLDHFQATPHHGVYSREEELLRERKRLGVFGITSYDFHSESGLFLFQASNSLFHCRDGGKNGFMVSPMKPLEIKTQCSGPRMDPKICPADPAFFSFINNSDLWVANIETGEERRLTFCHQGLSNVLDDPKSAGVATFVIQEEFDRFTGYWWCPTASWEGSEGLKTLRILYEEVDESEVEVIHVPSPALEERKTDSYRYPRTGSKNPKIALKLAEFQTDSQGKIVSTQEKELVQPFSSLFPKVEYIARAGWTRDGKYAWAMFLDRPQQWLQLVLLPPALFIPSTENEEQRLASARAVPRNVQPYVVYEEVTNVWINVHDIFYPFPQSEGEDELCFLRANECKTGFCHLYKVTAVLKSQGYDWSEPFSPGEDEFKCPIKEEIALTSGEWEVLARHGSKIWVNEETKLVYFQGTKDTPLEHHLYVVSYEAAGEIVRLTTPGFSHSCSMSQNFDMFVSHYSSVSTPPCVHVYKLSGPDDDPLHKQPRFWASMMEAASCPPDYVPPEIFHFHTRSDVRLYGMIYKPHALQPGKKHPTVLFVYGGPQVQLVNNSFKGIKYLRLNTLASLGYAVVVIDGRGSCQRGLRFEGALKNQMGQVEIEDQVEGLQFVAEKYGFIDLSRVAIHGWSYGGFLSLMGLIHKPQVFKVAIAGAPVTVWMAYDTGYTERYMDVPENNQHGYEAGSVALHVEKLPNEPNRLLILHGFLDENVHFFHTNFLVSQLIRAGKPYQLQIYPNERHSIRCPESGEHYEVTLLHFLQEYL

AUC [1]: 3140 ng·h/mL
half-life [2]: 3.5 h
half-life [3]: > 3 h
half-life [4]: > 3 h
Vdss [5]: 1.77 L/kg
Cmax [6]: 1270 ng/mL
bioavailability [7]: 42%
CL/F [8]: 12.2 mL/min/kg
SMILES: CN(C)C(=O)c1cccc(-c2cc(N3CC(N)C(c4cc(F)c(F)cc4F)C3)ncn2)c1 (stereo not given)

Ki [9]: > 30 µM
IC50 [10]: > 10 µM
AUC [1]: 515 ng·h/mL
half-life [2]: 1.1 h
half-life [3]: > 3 h
half-life [4]: > 3 h
Ki [11]: 0.0017 µM
Vdss [5]: 1.84 L/kg
Ki [12]: > 30 µM
Cmax [6]: 347 ng/mL
Ki [13]: 0.0032 µM
bioavailability [7]: 21%
CL/F [8]: 34.8 mL/min/kg
IC50 [14]: > 10 µM
IC50 [15]: > 10 µM
SMILES: NC1CN(c2cc(-c3cccc(S(=O)(=O)N4CCOCC4)c3)ncn2)CC1c1cc(F)c(F)cc1F (stereo not given)

half-life [3]: > 3 h
half-life [4]: > 3 h
SMILES: NC1CN(c2ccccn2)CC1c1ccc(Cl)cc1Cl (racemic)

half-life [3]: > 3 h
half-life [4]: > 3 h
SMILES: NC1CN(c2ncccn2)CC1c1ccc(Cl)cc1Cl (racemic)

half-life [3]: > 3 h
half-life [4]: > 3 h
SMILES: NC1CN(c2cc(-c3ccsc3)ncn2)CC1c1cc(F)c(F)cc1Cl (racemic)

Ki [9]: > 30 µM
AUC [1]: 652 ng·h/mL
half-life [2]: 6.8 h
half-life [3]: > 3 h
half-life [4]: > 3 h
Ki [16]: > 3 µM
Ki [17]: > 3 µM
Vdss [5]: 1.78 L/kg
Ki [12]: > 30 µM
Cmax [6]: 176 ng/mL
bioavailability [7]: 18%
CL/F [8]: 18.3 mL/min/kg
IC50 [14]: > 10 µM
IC50 [15]: > 10 µM
SMILES: NC1CN(c2cc(-c3cccc(C(=O)O)c3)ncn2)CC1c1cc(F)c(F)cc1F (stereo not given)

IC50 [10]: > 10 µM
half-life [3]: > 3 h
half-life [4]: > 3 h
IC50 [14]: 0.098 µM
IC50 [15]: > 10 µM
SMILES: NC1CN(c2cc(-c3ccsc3)ncn2)CC1c1cc(F)c(F)cc1F (racemic)

half-life [3]: > 3 h
half-life [4]: > 3 h
IC50 [14]: 1.1 µM
SMILES: Cl.NC1CN(c2cc(-c3ccsc3)ncn2)CC1c1cc(F)c(F)cc1F (stereo not given)

half-life [3]: > 3 h
half-life [4]: > 3 h
SMILES: COc1cccc(CN(C)C(=O)N2CC(N)C(c3ccc(Cl)cc3Cl)C2)c1 (racemic)

half-life [3]: > 3 h
half-life [4]: > 3 h
SMILES: NC1CN(c2nccc(-c3ccccc3)n2)CC1c1ccc(Cl)cc1Cl (racemic)

half-life [3]: > 3 h
half-life [4]: > 3 h
SMILES: NC1CN(c2nccc(-c3ccsc3)n2)CC1c1ccc(Cl)cc1Cl (racemic)

half-life [3]: > 3 h
half-life [4]: > 3 h
SMILES: CCOC(=O)N1CC(N)C(c2ccc(Cl)cc2Cl)C1 (racemic)

half-life [3]: > 3 h
half-life [4]: > 3 h
SMILES: NC1CN(c2ccnc(-c3ccsc3)n2)CC1c1ccc(Cl)cc1Cl (racemic)

half-life [3]: > 3 h
half-life [4]: > 3 h
SMILES: NC1CN(c2cc(-c3ccccc3)ncn2)CC1c1cc(F)c(F)cc1F (stereo not given)

half-life [3]: > 3 h
half-life [4]: > 3 h
SMILES: NC1CN(c2cc(-c3ccc(C(=O)O)cc3)ncn2)CC1c1cc(F)c(F)cc1F (stereo not given)
